# Tested on: HEK-293T
# Test: Multiplex assay against HEK293T
# Assay type: toxicity, cell-based
# Conditions: human
# Method in brief: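 Phenotypes for tubulin, mitochondrial mass and membrane permeability are expressed as per cents of healthy-nucleus cells. Cells were stained live at seeding with Hoechst33342, BioTracker Green Microtubule Cytoskeleton Dye, MitoTracker Red and Annexin V Alexa Fluor 680, then imaged after compound addition on a CQ1 microscope at 37°C and 5% CO2. Machine-learning gating in CellPathfinder separated Hoechst high-intensity objects from normal cells, divided normal cells by nuclear state (healthy, pyknosed, fragmented) and divided pyknosed cells into mitotic or apoptotic.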
# [1] = 12 h, 1 µM, compound concentration 1 uM, replicate 1
# [2] = 12 h, 1 µM, compound concentration 1 uM, replicate 2
# [3] = 12 h, 10 µM, compound concentration 10 uM, replicate 1
# [4] = 12 h, 10 µM, compound concentration 10 uM, replicate 2
# [5] = 24 h, 1 µM, compound concentration 1 uM, replicate 1
# [6] = 24 h, 1 µM, compound concentration 1 uM, replicate 2
# [7] = 24 h, 10 µM, compound concentration 10 uM, replicate 1
# [8] = 24 h, 10 µM, compound concentration 10 uM, replicate 2
# [9] = 48 h, 1 µM, compound concentration 1 uM, replicate 1
# [10] = 48 h, 1 µM, compound concentration 1 uM, replicate 2
# [11] = 48 h, 10 µM, compound concentration 10 uM, replicate 1
# [12] = 48 h, 10 µM, compound concentration 10 uM, replicate 2
compound,measurement,setting,value
Cl.Clc1ccc2nsnc2c1NC1=NCCN1 [TIZANIDINE HYDROCHLORIDE],Population Apoptotic (%),[1],39%
same,Population Fragmented Nuclei (%),[1],9%
same,Population Healthy Nuclei (%),[1],80%
same,Population Hoechst High Intensity Objects (%),[1],8%
same,Population Membrane Permeable-Phenotype (%),[1],0%
same,Population Mitochondria Different-Phenotype (%),[1],36%
same,Population Mitotic Cells (%),[1],60%
same,Population Normal (%),[1],91%
same,Population Pyknosed Nuclei (%),[1],9%
same,Population Tubulin-Different-Phenotype (%),[1],26%
same,Total Cell Count,[1],474
same,Population Apoptotic (%),[2],44%
same,Population Fragmented Nuclei (%),[2],2%
same,Population Healthy Nuclei (%),[2],83%
same,Population Hoechst High Intensity Objects (%),[2],9%
same,Population Mitochondria Different-Phenotype (%),[2],62%
same,Population Mitotic Cells (%),[2],55%
same,Population Normal (%),[2],90%
same,Population Pyknosed Nuclei (%),[2],13%
same,Population Tubulin-Different-Phenotype (%),[2],20%
same,Total Cell Count,[2],373
same,Population Apoptotic (%),[3],30%
same,Population Fragmented Nuclei (%),[3],9%
same,Population Healthy Nuclei (%),[3],80%
same,Population Hoechst High Intensity Objects (%),[3],6%
same,Population Membrane Permeable-Phenotype (%),[3],0%
same,Population Mitochondria Different-Phenotype (%),[3],45%
same,Population Mitotic Cells (%),[3],70%
same,Population Normal (%),[3],93%
same,Population Pyknosed Nuclei (%),[3],9%
same,Population Tubulin-Different-Phenotype (%),[3],32%
same,Total Cell Count,[3],450
same,Population Apoptotic (%),[4],46%
same,Population Fragmented Nuclei (%),[4],7%
same,Population Healthy Nuclei (%),[4],79%
same,Population Hoechst High Intensity Objects (%),[4],4%
same,Population Mitochondria Different-Phenotype (%),[4],67%
same,Population Mitotic Cells (%),[4],53%
same,Population Normal (%),[4],95%
same,Population Pyknosed Nuclei (%),[4],13%
same,Population Tubulin-Different-Phenotype (%),[4],27%
same,Total Cell Count,[4],343
same,Population Apoptotic (%),[5],32%
same,Population Fragmented Nuclei (%),[5],11%
same,Population Healthy Nuclei (%),[5],79%
same,Population Hoechst High Intensity Objects (%),[5],4%
same,Population Membrane Permeable-Phenotype (%),[5],0%
same,Population Mitochondria Different-Phenotype (%),[5],20%
same,Population Mitotic Cells (%),[5],67%
same,Population Normal (%),[5],95%
same,Population Pyknosed Nuclei (%),[5],8%
same,Population Tubulin-Different-Phenotype (%),[5],17%
same,Total Cell Count,[5],597
same,Population Apoptotic (%),[6],45%
same,Population Fragmented Nuclei (%),[6],10%
same,Population Healthy Nuclei (%),[6],80%
same,Population Hoechst High Intensity Objects (%),[6],5%
same,Population Mitochondria Different-Phenotype (%),[6],38%
same,Population Mitotic Cells (%),[6],54%
same,Population Normal (%),[6],94%
same,Population Tubulin-Different-Phenotype (%),[6],15%
same,Total Cell Count,[6],434
same,Population Apoptotic (%),[7],32%
same,Population Fragmented Nuclei (%),[7],11%
same,Population Healthy Nuclei (%),[7],78%
same,Population Hoechst High Intensity Objects (%),[7],5%
same,Population Membrane Permeable-Phenotype (%),[7],1%
same,Population Mitochondria Different-Phenotype (%),[7],23%
same,Population Mitotic Cells (%),[7],67%
same,Population Normal (%),[7],94%
same,Population Pyknosed Nuclei (%),[7],9%
same,Population Tubulin-Different-Phenotype (%),[7],18%
same,Total Cell Count,[7],621
same,Population Apoptotic (%),[8],29%
same,Population Fragmented Nuclei (%),[8],10%
same,Population Healthy Nuclei (%),[8],81%
same,Population Hoechst High Intensity Objects (%),[8],6%
same,Population Membrane Permeable-Phenotype (%),[8],0%
same,Population Mitochondria Different-Phenotype (%),[8],46%
same,Population Mitotic Cells (%),[8],70%
same,Population Normal (%),[8],93%
same,Population Pyknosed Nuclei (%),[8],7%
same,Total Cell Count,[8],443
same,Population Apoptotic (%),[9],17%
same,Population Fragmented Nuclei (%),[9],16%
same,Population Healthy Nuclei (%),[9],77%
same,Population Hoechst High Intensity Objects (%),[9],2%
same,Population Membrane Permeable-Phenotype (%),[9],3%
same,Population Mitochondria Different-Phenotype (%),[9],13%
same,Population Mitotic Cells (%),[9],82%
same,Population Normal (%),[9],97%
same,Population Pyknosed Nuclei (%),[9],6%
same,Population Tubulin-Different-Phenotype (%),[9],10%
same,Total Cell Count,[9],1005
same,Population Apoptotic (%),[10],33%
same,Population Fragmented Nuclei (%),[10],14%
same,Population Healthy Nuclei (%),[10],79%
same,Population Hoechst High Intensity Objects (%),[10],3%
same,Population Membrane Permeable-Phenotype (%),[10],1%
same,Population Mitochondria Different-Phenotype (%),[10],19%
same,Population Mitotic Cells (%),[10],66%
same,Population Normal (%),[10],96%
same,Population Tubulin-Different-Phenotype (%),[10],7%
same,Total Cell Count,[10],661
same,Population Apoptotic (%),[11],24%
same,Population Fragmented Nuclei (%),[11],19%
same,Population Healthy Nuclei (%),[11],74%
same,Population Hoechst High Intensity Objects (%),[11],3%
same,Population Membrane Permeable-Phenotype (%),[11],1%
same,Population Mitochondria Different-Phenotype (%),[11],13%
same,Population Mitotic Cells (%),[11],75%
same,Population Normal (%),[11],96%
same,Population Pyknosed Nuclei (%),[11],5%
same,Population Tubulin-Different-Phenotype (%),[11],10%
same,Total Cell Count,[11],995
same,Population Apoptotic (%),[12],25%
same,Population Fragmented Nuclei (%),[12],13%
same,Population Healthy Nuclei (%),[12],81%
same,Population Hoechst High Intensity Objects (%),[12],5%
same,Population Mitochondria Different-Phenotype (%),[12],23%
same,Population Normal (%),[12],94%
same,Population Pyknosed Nuclei (%),[12],4%
same,Population Tubulin-Different-Phenotype (%),[12],19%
same,Total Cell Count,[12],600
